# Measured values from ChEMBL document CHEMBL4265871, “Novel alkylated azoles as potent antifungals” (Eur J Med Chem, 2017).
# Tests used:
# [1] = Selectivity index, ratio of EC50 for toxicity in human BEAS2B cells to MIC50 for antifungal activity against ITC and FLC-resistant Candida albicans ATCC MYA-1003; format: cell-based; details: BEAS-2B cells, read-out: Selectivity Index
# Summary of the method: (§1)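 Selectivity index is the EC50 against the mammalian line (A549 or BEAS-2B) divided by the MIC against the given fungal strain.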
# Candida albicans [2] = assay: Antifungal activity against Candida albicans ATCC 10231 incubated for 48 hrs by modified CLSI M27-A3 protocol based method; format: functional; details: ATCC 10231, 48 h, read-out: MIC100
# Summary of the method: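 For C. albicans ATCC 10231, C. krusei ATCC 6258 and C. parapsilosis ATCC 22019, MIC-0 was read, meaning complete growth inhibition. For azole controls, MIC-2 (50% growth inhibition) was reported instead. Caspofungin and voriconazole were tested here; other controls came from earlier work.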
# BEAS-2B = assay: Toxicity in human BEAS2B cells assessed as cell viability at 15.6 ug/ml incubated for 24 hrs by resazurin dye based assay
# [3] = Hemolytic activity in mouse erythrocytes assessed as hemolysis level at 31.3 ug/ml incubated for 1 hr at 37 degC; format: ADME, cell-based, Erythrocyte; details: read-out: Activity
# Summary of the method: (§2)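 Mouse erythrocytes incubated 1 h at 37 °C with test agents over 1.95 to 125 µg/mL. Percent lysis is read for each concentration.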
# [4] = Selectivity index, ratio of EC50 for toxicity in human BEAS2B cells to MIC for antifungal activity against Candida parapsilosis ATCC 22019; details: BEAS-2B cells
# [5] = Selectivity index, ratio of EC50 for toxicity in human A549 cells to MIC for antifungal activity against Candida parapsilosis ATCC 22019
# Aspergillus terreus = assay: Antifungal activity against Aspergillus terreus ATCC MYA-3633 incubated for 48 hrs by CLSI M38-A2 protocol based method; format: functional; details: ATCC MYA-3633, 48 h, read-out: MIC100
# [6] = Selectivity index, ratio of […] for toxicity in human BEAS2B cells to MIC50 for antifungal activity against Aspergillus flavus ATCC MYA-3631; format: cell-based; details: BEAS-2B cells, read-out: Selectivity Index
# [7] = Selectivity index, ratio of EC50 for toxicity in human A549 cells to MIC100 for antifungal activity against Candida albicans ATCC 10231; format: cell-based; details: read-out: Selectivity Index; summary of the method: as §1
# Candida albicans [8] = assay: Antifungal activity against Candida albicans ATCC 64124 incubated for 48 hrs by modified CLSI M27-A3 protocol based method; format: functional; details: ATCC 64124, 48 h
# Candida albicans [9] = assay: Antifungal activity against ITC and FLC-resistant Candida albicans ATCC 1237 incubated for 48 hrs by modified CLSI M27-A3 protocol based method; format: functional; details: ATCC 1237, 48 h
# Summary of the method: (§3)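 Because these Candida strains show trailing growth, MIC-2 was read, meaning 50% growth inhibition. Caspofungin and voriconazole were tested here; other controls came from earlier work.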
# [10] = Selectivity index, ratio of EC50 for toxicity in human A549 cells to MIC50 for antifungal activity against ITC and FLC-susceptible Candida albicans ATCC MYA-2310; format: cell-based; details: read-out: Selectivity Index; summary of the method: as §1
# [11] = Hemolytic activity in mouse erythrocytes assessed as hemolysis level at 3.9 ug/ml incubated for 1 hr at 37 degC; format: ADME, cell-based, Erythrocyte; details: read-out: Activity; summary of the method: as §2
# [12] = Selectivity index, ratio of EC50 for toxicity in human A549 cells to MIC50 for antifungal activity against ITC and FLC-resistant Candida albicans ATCC 1237; format: cell-based; details: read-out: Selectivity Index; summary of the method: as §1
# [13] = Selectivity index, ratio of EC50 for toxicity in human BEAS2B cells to MIC50 for antifungal activity against Candida glabrata ATCC 2001; format: cell-based; details: BEAS-2B cells, read-out: Selectivity Index; summary of the method: as §1
# A549 = assay: Toxicity in human A549 cells assessed as cell viability at 15.6 ug/ml incubated for 24 hrs by resazurin dye based assay; details: a549, 24 h
# [14] = Selectivity index, ratio of EC50 for toxicity in human BEAS2B cells to MIC100 for antifungal activity against Candida albicans ATCC 10231; format: cell-based; details: BEAS-2B cells, read-out: Selectivity Index; summary of the method: as §1
# Candida albicans [15] = assay: Antifungal activity against ITC and FLC-susceptible Candida albicans ATCC MYA-2876 incubated for 48 hrs by modified CLSI M27-A3 protocol based method; format: functional; details: ATCC MYA-2876, 48 h; summary of the method: as §3
smiles,measurement,setting,value
CCCCCC(O)(Cn1cncn1)c1ccc(Cl)cc1Cl (configuration not stated),selectivity ratio,[1],32
same,MIC,Candida albicans [2],0.73 µM
same,viability,BEAS-2B,> 85%
same,"hemolysis at 1 h, 31.3 ug/ml",[3],90.5%
same,selectivity ratio,[4],1040
same,selectivity ratio,[5],1100
same,MIC,Aspergillus terreus,11.9 µM
same,selectivity ratio,[6],8
same,selectivity ratio,[7],138
same,MIC50,Candida albicans [8],5.9 µM
same,MIC50,Candida albicans [9],5.9 µM
same,selectivity ratio,[10],17
same,"hemolysis at 1 h, 3.9 ug/ml",[11],0%
same,selectivity ratio,[12],17
same,selectivity ratio,[13],16
same,viability,A549,> 85%
same,selectivity ratio,[14],130
same,MIC50,Candida albicans [15],3 µM
CCCCCC(O)(Cn1cncn1)c1ccc(Cl)cc1 (configuration not stated),selectivity ratio,[1],16
same,MIC,Candida albicans [2],6.6 µM
same,selectivity ratio,[4],522
same,selectivity ratio,[5],522
same,MIC,Aspergillus terreus,> 106 µM
same,selectivity ratio,[6],1
same,selectivity ratio,[7],16
same,MIC50,Candida albicans [8],26.5 µM
same,MIC50,Candida albicans [9],13.3 µM
same,selectivity ratio,[10],2
same,selectivity ratio,[12],8
same,selectivity ratio,[13],8
same,selectivity ratio,[14],16
same,MIC50,Candida albicans [15],53.1 µM
CCCCCCC(O)(Cn1cncn1)c1ccc(F)cc1 (configuration not stated),selectivity ratio,[1],4
same,MIC,Candida albicans [2],53.5 µM
same,"hemolysis at 1 h, 31.3 ug/ml",[3],0%
same,selectivity ratio,[4],65
same,selectivity ratio,[5],65
same,MIC,Aspergillus terreus,53.5 µM
same,selectivity ratio,[6],1
same,selectivity ratio,[7],2
same,MIC50,Candida albicans [8],> 107 µM
same,MIC50,Candida albicans [9],107 µM
same,selectivity ratio,[10],4
same,"hemolysis at 1 h, 3.9 ug/ml",[11],0%
same,selectivity ratio,[12],1
same,selectivity ratio,[13],4
same,selectivity ratio,[14],2
same,MIC50,Candida albicans [15],26.8 µM
CCCCCCC(O)(Cn1cncn1)c1ccc(Cl)cc1 (configuration not stated),selectivity ratio,[1],16
same,MIC,Candida albicans [2],6.3 µM
same,"hemolysis at 1 h, 31.3 ug/ml",[3],9.5%
same,selectivity ratio,[4],1
same,selectivity ratio,[5],1
same,MIC,Aspergillus terreus,50.7 µM
same,selectivity ratio,[6],1
same,selectivity ratio,[7],19
same,MIC50,Candida albicans [8],102 µM
same,MIC50,Candida albicans [9],12.7 µM
same,selectivity ratio,[10],1
same,"hemolysis at 1 h, 3.9 ug/ml",[11],0%
same,selectivity ratio,[12],10
same,selectivity ratio,[13],1
same,selectivity ratio,[14],16
same,MIC50,Candida albicans [15],25.3 µM
CCCCCCC(O)(Cn1cncn1)c1ccccc1Cl (configuration not stated),selectivity ratio,[1],4
same,MIC,Candida albicans [2],25.3 µM
same,"hemolysis at 1 h, 31.3 ug/ml",[3],0%
same,selectivity ratio,[4],261
same,selectivity ratio,[5],261
same,MIC,Aspergillus terreus,1.6 µM
same,selectivity ratio,[6],8 to 16
same,selectivity ratio,[7],4
same,MIC50,Candida albicans [8],> 102 µM
same,MIC50,Candida albicans [9],3.2 µM
same,selectivity ratio,[10],16
same,"hemolysis at 1 h, 3.9 ug/ml",[11],0%
same,selectivity ratio,[12],32
same,selectivity ratio,[13],32
same,selectivity ratio,[14],4
same,MIC50,Candida albicans [15],3.2 µM
CCCCC(O)(Cn1cncn1)c1ccc(F)cc1F (configuration not stated),selectivity ratio,[1],9
same,MIC,Candida albicans [2],6.9 µM
same,"hemolysis at 1 h, 31.3 ug/ml",[3],3.7%
same,selectivity ratio,[4],1200
same,selectivity ratio,[5],1040
same,MIC,Aspergillus terreus,55.5 µM
same,selectivity ratio,[6],2
same,selectivity ratio,[7],16
same,MIC50,Candida albicans [8],55.5 µM
same,MIC50,Candida albicans [9],55.5 µM
same,selectivity ratio,[10],1
same,"hemolysis at 1 h, 3.9 ug/ml",[11],0%
same,selectivity ratio,[12],2
same,selectivity ratio,[13],1
same,selectivity ratio,[14],19
same,MIC50,Candida albicans [15],27.7 µM
CCCCCCC(O)(Cn1cncn1)c1ccccc1F (configuration not stated),selectivity ratio,[1],8
same,MIC,Candida albicans [2],6.7 µM
same,"hemolysis at 1 h, 31.3 ug/ml",[3],8.7%
same,selectivity ratio,[4],261
same,selectivity ratio,[5],261
same,MIC,Aspergillus terreus,13.4 µM
same,selectivity ratio,[6],1 to 2
same,selectivity ratio,[7],16
same,MIC50,Candida albicans [8],> 107 µM
same,MIC50,Candida albicans [9],3.3 µM
same,selectivity ratio,[10],32
same,"hemolysis at 1 h, 3.9 ug/ml",[11],0%
same,selectivity ratio,[12],32
same,selectivity ratio,[13],32
same,selectivity ratio,[14],16
same,MIC50,Candida albicans [15],3.3 µM
